Reference: ChEMBL document CHEMBL1165881, “Synthesis and cytotoxicity evaluation of (tetrahydro-beta-carboline)-1,3,5-triazine hybrids as anticancer agents” (Eur J Med Chem, 2010)

What was measured:
DU-145 = assay: Cytotoxicity against human DU145 cells after 72 hrs by MTT assay; type: functional, cell-based; conditions: du-145; read-out: IC50
Summary of the method: (§1)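 Seeded at 5000–10000 cells/well, incubated at 37 °C in CO2 with compounds at a range of concentrations, controls included, in triplicate wells. After 72 h, MTT solution (5 mg/mL) added; absorbance read at 540 nm. % cytotoxicity = 100 × [1 − (X/R1)] versus control absorbance; IC50 by nonlinear regression. Values are means of at least two independent experiments, three determinations each.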

KB = assay: Cytotoxicity against human KB cells after 72 hrs by MTT assay; type: functional, cell-based; conditions: kb; summary of the method: as §1
MIA PaCa-2 = assay: Cytotoxicity against human MIAPaCa2 cells after 72 hrs by MTT assay; type: functional, cell-based; conditions: mia paca-2; read-out: IC50; summary of the method: as §1
A549 = assay: Cytotoxicity against human […] cells after 72 hrs by MTT assay; type: functional, cell-based; conditions: a549; read-out: IC50; summary of the method: as §1
MCF7 [1] = assay: Cell cycle arrest in human MCF7 cells assessed as accumulation at S phase at 0.5 uM after 24 hrs using propidium iodide staining by flow cytometry; type: functional
MCF7 [2] = assay: Cell cycle arrest in human MCF7 cells assessed as accumulation at G1 phase at 0.5 uM after 24 hrs using propidium iodide staining by flow cytometry; type: functional
MCF7 [3] = assay: Cytotoxicity against human MCF7 cells after 72 hrs by MTT assay; type: functional, cell-based; conditions: mcf7; read-out: IC50; summary of the method: as §1
MDA-MB-231 [4] = assay: Cell cycle arrest in human MDA-MB-231 cells assessed as accumulation at S phase at o.74 uM after 24 hrs using propidium iodide staining by flow cytometry; type: functional
MDA-MB-231 [5] = assay: Cell cycle arrest in human MDA-MB-231 cells assessed as accumulation at G1 phase at o.74 uM after 24 hrs using propidium iodide staining by flow cytometry; type: functional
MCF7 [6] = assay: Cell cycle arrest in human MCF7 cells assessed as accumulation at G2 phase at 0.5 uM after 24 hrs using propidium iodide staining by flow cytometry; type: functional
MDA-MB-231 [7] = assay: Cell cycle arrest in human MDA-MB-231 cells assessed as accumulation at G2 phase at 0.5 uM after 24 hrs using propidium iodide staining by flow cytometry; type: functional
K562 = assay: Cytotoxicity against human K562 cells after 72 hrs by MTT assay; type: functional, cell-based; conditions: Homo sapiens, K562, 72 h; read-out: IC50; summary of the method: as §1
PA-1 = assay: Cytotoxicity against human PA1 cells after 72 hrs by MTT assay; type: functional, cell-based; conditions: pa-1; read-out: IC50; summary of the method: as §1
MDA-MB-231 [8] = assay: Cell cycle arrest in human MDA-MB-231 cells assessed as accumulation at G2 phase at o.74 uM after 24 hrs using propidium iodide staining by flow cytometry; type: functional
MCF7 [9] = assay: Cell cycle arrest in human MCF7 cells assessed as accumulation at G2 phase at o.74 uM after 24 hrs using propidium iodide staining by flow cytometry; type: functional
MDA-MB-231 [10] = assay: Cell cycle arrest in human MDA-MB-231 cells assessed as accumulation at S phase at 0.5 uM after 24 hrs using propidium iodide staining by flow cytometry; type: functional
MDA-MB-231 [11] = assay: Cell cycle arrest in human MDA-MB-231 cells assessed as accumulation at G1 phase at 0.5 uM after 24 hrs using propidium iodide staining by flow cytometry; type: functional
[12] = Cytotoxicity against mouse NIH/3T3 cells after 72 hrs by MTT assay; type: cell-based, NIH3T3; conditions: nih3t3; read-out: IC50; summary of the method: as §1
MCF7 [13] = assay: Cell cycle arrest in human MCF7 cells assessed as accumulation at S phase at o.74 uM after 24 hrs using propidium iodide staining by flow cytometry; type: functional
MCF7 [14] = assay: Cell cycle arrest in human MCF7 cells assessed as accumulation at G1 phase at o.74 uM after 24 hrs using propidium iodide staining by flow cytometry; type: functional
SW-620 = assay: Cytotoxicity against human SW620 cells after 72 hrs by MTT assay; type: functional, cell-based; conditions: sw-620; read-out: IC50; summary of the method: as §1

COC(=O)[C@@H]1Cc2c([nH]c3ccccc23)[C@@H](c2ccc(OC)cc2)N1c1nc(N2CCN(C)CC2)nc(N2CCN(C)CC2)n1
IC50 (DU-145): 6750 nM
IC50 (KB): 8060 nM
IC50 (MIA PaCa-2): 2300 nM
IC50 (A549): 2100 nM
Activity (MCF7 [1]): 35.5%
Activity (MCF7 [2]): 64.4%
IC50 (MCF7 [3]): 740 nM
Activity (MDA-MB-231 [4]): 21.91%
Activity (MDA-MB-231 [5]): 65.11%
Activity (MCF7 [6]): 0.09%
Activity (MDA-MB-231 [7]): 12.63%
IC50 (K562): 4600 nM
IC50 (PA-1): 1820 nM
Activity (MDA-MB-231 [8]): 12.98%
Activity (MCF7 [9]): 23.2%
Activity (MDA-MB-231 [10]): 22.74%
Activity (MDA-MB-231 [11]): 64.63%
IC50 [12]: 1960 nM
Activity (MCF7 [13]): 0.12%
Activity (MCF7 [14]): 76.68%
IC50 (SW-620): 1350 nM
